Results: ChEMBL document CHEMBL1250448, “Inhibitor hijacking of Akt activation” (Nat Chem Biol, 2009)

Legend:
[1] = molecular target: Tyrosine-protein kinase Fes/Fps (Homo sapiens) (UniProt P07332); assay: Inhibition of FES at 1 uM in presence of 10 uM ATP by Select Screen kinase assay relative to untreated control
Method in brief: (§1)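 Single-point screen at 1 μM against a panel of 220 purified kinases, run by Invitrogen staff as a SelectScreen profiling service. Read-out is percent inhibition of kinase activity.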

[2] = molecular target: T1, Tyrosine-protein kinase receptor TYRO3 (Homo sapiens) (UniProt Q06418); assay: Inhibition of TYRO3 at 1 uM in presence of 10 uM ATP by Select Screen kinase assay relative to untreated control
T1 sequence (whole entry): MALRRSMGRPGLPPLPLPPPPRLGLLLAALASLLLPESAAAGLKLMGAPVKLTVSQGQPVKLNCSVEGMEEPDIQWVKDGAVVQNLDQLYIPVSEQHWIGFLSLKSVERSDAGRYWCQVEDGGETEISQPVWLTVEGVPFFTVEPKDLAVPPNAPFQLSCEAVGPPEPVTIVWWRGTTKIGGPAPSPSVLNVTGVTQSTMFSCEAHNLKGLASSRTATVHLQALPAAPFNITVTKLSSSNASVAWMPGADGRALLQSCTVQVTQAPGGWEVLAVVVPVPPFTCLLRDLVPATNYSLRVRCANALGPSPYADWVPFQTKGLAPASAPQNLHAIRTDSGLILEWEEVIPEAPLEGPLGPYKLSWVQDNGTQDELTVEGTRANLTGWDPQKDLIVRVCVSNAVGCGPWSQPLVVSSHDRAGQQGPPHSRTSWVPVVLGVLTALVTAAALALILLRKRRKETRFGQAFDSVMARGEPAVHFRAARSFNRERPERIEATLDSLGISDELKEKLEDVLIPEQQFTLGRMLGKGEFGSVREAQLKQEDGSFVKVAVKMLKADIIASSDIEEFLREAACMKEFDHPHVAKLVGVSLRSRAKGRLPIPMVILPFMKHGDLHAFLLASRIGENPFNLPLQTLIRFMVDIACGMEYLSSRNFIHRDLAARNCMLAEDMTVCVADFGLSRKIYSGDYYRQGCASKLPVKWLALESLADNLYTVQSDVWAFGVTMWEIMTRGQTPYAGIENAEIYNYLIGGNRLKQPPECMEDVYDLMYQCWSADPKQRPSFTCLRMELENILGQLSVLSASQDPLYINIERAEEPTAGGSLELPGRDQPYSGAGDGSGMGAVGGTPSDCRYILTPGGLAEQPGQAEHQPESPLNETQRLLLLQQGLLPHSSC
Method in brief: (§2)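 Commercial SelectScreen profiling panel of 220 purified kinases. Each kinase was tested at a single inhibitor concentration of 1 μM, and activity was expressed as percent inhibition.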

[3] = molecular target: T2, MAP kinase-activated protein kinase 5 (Homo sapiens) (UniProt Q8IW41); assay: Inhibition of MAPKAPK5 at 1 uM in presence of 10 uM ATP by Select Screen kinase assay relative to untreated control
T2 sequence (whole entry): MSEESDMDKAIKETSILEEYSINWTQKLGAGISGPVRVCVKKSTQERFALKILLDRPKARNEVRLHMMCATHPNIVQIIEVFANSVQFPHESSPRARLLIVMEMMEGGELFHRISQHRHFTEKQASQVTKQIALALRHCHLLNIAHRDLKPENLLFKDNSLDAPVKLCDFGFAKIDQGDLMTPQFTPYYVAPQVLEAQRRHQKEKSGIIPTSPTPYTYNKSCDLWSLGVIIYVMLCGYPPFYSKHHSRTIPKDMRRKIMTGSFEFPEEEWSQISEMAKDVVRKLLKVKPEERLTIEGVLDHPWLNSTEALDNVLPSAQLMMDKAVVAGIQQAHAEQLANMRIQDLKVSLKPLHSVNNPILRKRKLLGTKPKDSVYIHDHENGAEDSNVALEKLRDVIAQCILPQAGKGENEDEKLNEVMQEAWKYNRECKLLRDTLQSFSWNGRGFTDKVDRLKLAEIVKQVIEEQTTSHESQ
Method in brief: (§3)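 Single-concentration profiling at 1 μM against a panel of 220 purified kinases, run as an outsourced SelectScreen kinase profiling service. Activity is expressed as percent inhibition.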

[4] = molecular target: T3, Phosphorylase b kinase gamma catalytic chain, liver/testis isoform (Homo sapiens) (UniProt P15735); assay: Inhibition of PHKG2 at 1 uM in presence of 10 uM ATP by Select Screen kinase assay relative to untreated control; method in brief: as §2
T3 sequence (whole entry): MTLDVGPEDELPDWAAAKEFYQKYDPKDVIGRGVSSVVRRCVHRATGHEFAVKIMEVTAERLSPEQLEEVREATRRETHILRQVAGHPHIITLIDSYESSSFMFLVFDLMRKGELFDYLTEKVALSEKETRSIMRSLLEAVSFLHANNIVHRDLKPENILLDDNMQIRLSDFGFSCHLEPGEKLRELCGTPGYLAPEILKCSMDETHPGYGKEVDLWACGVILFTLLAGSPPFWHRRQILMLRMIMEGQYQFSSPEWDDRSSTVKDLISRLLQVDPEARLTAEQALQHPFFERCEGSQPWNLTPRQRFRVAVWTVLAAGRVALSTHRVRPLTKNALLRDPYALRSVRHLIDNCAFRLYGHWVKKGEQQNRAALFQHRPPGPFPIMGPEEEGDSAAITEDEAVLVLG

[5] = molecular target: Vascular endothelial growth factor receptor 1 (Homo sapiens) (UniProt P17948); assay: Inhibition of FLT1 at 1 uM in presence of 100 uM ATP by Select Screen kinase assay relative to untreated control; method in brief: as §3
[6] = molecular target: Dual specificity mitogen-activated protein kinase kinase 2 (Homo sapiens) (UniProt P36507); assay: Inhibition of MAP2K2 at 1 uM in presence of 100 uM ATP by Select Screen kinase assay relative to untreated control; method in brief: as §3
[7] = tested on: Serine/threonine-protein kinase B-raf (Homo sapiens), P15056 [V600E]; assay: Inhibition of BRAF V599E mutant at 1 uM in presence of 100 uM ATP by Select Screen kinase assay relative to untreated control; method in brief: as §1
[8] = molecular target: Serine/threonine-protein kinase Nek4 (Homo sapiens) (UniProt P51957); assay: Inhibition of NEK4 at 1 uM in presence of 100 uM ATP by Select Screen kinase assay relative to untreated control; method in brief: as §3
[9] = molecular target: G protein-coupled receptor kinase 6 (Homo sapiens) (UniProt P43250); assay: Inhibition of GRK6 at 1 uM in presence of 10 uM ATP by Select Screen kinase assay relative to untreated control; method in brief: as §3
[10] = molecular target: BDNF/NT-3 growth factors receptor (Homo sapiens) (UniProt Q16620); assay: Inhibition of NTRK2 at 1 uM in presence of 10 uM ATP by Select Screen kinase assay relative to untreated control; method in brief: as §2
[11] = molecular target: Fibroblast growth factor receptor 4 (Homo sapiens) (UniProt P22455); assay: Inhibition of FGFR4 at 1 uM in presence of 10 uM ATP by Select Screen kinase assay relative to untreated control; method in brief: as §3
[12] = molecular target: Insulin receptor-related protein (Homo sapiens) (UniProt P14616); assay: Inhibition of INSRR at 1 uM in presence of 100 uM ATP by Select Screen kinase assay relative to untreated control; method in brief: as §3
Chain of Insulin receptor-related protein (Homo sapiens) (P14616 27-742 limits assumed): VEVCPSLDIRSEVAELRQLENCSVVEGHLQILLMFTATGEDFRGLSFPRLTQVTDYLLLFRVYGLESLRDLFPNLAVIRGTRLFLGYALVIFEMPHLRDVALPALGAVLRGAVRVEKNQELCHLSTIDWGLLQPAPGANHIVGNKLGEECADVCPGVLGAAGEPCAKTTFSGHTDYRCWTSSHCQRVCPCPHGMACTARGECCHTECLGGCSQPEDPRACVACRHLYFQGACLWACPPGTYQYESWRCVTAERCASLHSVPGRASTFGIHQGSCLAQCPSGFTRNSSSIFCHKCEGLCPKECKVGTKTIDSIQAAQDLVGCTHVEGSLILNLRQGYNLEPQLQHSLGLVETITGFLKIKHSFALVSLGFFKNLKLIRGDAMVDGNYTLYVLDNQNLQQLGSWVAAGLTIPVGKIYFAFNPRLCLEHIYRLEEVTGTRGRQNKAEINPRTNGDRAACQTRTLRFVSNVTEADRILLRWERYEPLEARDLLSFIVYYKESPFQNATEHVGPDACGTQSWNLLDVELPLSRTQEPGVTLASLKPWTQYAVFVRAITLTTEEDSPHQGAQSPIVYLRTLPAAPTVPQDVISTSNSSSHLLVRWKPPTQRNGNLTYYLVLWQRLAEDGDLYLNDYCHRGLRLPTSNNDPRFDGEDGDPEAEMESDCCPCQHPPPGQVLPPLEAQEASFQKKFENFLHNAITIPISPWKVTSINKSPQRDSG
Chain of Insulin receptor-related protein (Homo sapiens) (P14616 747-1297 limits assumed): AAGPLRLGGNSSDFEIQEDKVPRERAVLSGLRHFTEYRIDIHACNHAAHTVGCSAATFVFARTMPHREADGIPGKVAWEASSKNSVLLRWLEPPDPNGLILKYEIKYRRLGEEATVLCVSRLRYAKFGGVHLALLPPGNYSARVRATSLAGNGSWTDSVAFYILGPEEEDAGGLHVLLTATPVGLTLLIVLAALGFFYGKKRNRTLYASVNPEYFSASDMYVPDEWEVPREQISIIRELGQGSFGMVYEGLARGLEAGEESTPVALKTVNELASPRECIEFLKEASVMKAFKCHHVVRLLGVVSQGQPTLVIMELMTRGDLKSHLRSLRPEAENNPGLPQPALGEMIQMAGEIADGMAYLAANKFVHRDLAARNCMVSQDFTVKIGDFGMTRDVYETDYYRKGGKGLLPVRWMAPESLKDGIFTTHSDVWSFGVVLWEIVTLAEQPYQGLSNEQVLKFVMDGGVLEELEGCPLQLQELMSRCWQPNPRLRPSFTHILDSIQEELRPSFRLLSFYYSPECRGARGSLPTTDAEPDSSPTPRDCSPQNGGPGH

Chain of Serine/threonine-protein kinase B-raf (Homo sapiens), P15056 [V600E] (P15056 whole entry V600E): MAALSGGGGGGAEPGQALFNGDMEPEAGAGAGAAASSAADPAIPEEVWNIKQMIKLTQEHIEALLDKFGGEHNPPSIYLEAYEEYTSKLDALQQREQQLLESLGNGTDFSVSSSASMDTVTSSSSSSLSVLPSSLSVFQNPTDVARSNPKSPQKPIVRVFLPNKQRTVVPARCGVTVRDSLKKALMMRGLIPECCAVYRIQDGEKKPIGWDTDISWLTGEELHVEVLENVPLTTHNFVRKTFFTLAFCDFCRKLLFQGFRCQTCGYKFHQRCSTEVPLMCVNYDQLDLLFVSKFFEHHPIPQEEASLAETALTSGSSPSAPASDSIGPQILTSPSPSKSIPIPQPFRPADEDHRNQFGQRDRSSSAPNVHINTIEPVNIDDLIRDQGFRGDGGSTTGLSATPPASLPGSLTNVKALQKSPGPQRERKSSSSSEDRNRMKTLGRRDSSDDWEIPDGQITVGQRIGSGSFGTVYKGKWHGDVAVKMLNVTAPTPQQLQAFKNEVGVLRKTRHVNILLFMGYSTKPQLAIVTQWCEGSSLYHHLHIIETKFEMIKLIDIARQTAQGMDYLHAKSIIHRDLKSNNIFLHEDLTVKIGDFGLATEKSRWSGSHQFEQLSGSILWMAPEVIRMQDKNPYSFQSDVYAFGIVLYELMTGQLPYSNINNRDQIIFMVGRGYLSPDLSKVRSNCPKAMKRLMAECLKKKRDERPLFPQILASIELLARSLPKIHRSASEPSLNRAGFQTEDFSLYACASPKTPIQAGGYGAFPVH
Chain of Vascular endothelial growth factor receptor 1 (Homo sapiens) (P17948 whole entry): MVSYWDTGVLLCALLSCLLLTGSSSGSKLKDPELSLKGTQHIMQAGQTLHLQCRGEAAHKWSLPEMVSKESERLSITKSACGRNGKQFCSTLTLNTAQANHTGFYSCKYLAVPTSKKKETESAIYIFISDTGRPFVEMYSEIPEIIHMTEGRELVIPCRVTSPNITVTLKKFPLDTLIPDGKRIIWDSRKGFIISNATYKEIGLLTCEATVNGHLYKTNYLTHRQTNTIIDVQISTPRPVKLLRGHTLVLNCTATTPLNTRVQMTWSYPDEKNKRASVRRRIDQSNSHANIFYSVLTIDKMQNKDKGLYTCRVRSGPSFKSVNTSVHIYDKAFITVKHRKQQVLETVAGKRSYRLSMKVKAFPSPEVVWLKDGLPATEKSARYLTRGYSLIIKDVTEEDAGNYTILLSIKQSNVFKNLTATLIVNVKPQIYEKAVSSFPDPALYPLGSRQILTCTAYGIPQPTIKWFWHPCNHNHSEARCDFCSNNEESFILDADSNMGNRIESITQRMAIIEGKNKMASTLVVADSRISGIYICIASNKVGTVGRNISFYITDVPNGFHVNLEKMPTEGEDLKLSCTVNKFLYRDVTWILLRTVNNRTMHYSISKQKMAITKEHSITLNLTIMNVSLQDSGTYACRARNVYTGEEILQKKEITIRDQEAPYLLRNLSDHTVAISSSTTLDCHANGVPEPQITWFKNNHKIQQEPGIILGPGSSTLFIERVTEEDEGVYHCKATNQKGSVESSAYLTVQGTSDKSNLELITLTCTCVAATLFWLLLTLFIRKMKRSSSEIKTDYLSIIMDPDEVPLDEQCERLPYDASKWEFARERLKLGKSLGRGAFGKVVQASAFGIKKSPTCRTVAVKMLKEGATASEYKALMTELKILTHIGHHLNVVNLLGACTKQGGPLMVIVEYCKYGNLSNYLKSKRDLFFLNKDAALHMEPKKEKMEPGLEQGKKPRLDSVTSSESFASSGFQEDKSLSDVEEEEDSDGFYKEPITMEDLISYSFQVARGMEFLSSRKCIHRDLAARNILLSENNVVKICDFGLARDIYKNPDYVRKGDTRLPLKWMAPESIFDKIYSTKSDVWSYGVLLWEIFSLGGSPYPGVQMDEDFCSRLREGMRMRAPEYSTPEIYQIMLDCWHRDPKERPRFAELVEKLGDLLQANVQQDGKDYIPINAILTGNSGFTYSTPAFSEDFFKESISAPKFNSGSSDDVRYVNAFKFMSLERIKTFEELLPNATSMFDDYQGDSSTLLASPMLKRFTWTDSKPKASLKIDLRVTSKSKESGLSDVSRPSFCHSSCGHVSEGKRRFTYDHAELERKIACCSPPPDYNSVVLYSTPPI
Chain of BDNF/NT-3 growth factors receptor (Homo sapiens) (Q16620 32-822 limits assumed): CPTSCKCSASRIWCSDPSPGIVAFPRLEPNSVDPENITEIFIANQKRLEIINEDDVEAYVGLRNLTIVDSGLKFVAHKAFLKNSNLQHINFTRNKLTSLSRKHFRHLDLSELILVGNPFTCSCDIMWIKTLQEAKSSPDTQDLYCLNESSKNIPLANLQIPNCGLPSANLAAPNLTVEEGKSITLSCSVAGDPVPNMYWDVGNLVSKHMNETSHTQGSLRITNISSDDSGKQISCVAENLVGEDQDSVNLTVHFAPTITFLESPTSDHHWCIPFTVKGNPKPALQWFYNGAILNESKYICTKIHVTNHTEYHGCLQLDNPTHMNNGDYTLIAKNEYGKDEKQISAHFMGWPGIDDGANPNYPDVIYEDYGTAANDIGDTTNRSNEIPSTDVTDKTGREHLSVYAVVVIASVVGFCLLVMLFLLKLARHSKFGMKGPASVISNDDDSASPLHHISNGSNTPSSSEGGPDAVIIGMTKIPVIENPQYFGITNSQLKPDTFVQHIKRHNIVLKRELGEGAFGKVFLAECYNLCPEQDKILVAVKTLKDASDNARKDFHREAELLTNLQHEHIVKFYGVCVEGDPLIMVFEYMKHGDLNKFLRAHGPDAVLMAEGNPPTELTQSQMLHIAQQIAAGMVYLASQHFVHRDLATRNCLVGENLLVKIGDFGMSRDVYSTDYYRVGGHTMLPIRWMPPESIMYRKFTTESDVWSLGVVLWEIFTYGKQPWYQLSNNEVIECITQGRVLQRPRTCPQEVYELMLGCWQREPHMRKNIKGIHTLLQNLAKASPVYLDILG
Chain of Tyrosine-protein kinase Fes/Fps (Homo sapiens) (P07332 whole entry): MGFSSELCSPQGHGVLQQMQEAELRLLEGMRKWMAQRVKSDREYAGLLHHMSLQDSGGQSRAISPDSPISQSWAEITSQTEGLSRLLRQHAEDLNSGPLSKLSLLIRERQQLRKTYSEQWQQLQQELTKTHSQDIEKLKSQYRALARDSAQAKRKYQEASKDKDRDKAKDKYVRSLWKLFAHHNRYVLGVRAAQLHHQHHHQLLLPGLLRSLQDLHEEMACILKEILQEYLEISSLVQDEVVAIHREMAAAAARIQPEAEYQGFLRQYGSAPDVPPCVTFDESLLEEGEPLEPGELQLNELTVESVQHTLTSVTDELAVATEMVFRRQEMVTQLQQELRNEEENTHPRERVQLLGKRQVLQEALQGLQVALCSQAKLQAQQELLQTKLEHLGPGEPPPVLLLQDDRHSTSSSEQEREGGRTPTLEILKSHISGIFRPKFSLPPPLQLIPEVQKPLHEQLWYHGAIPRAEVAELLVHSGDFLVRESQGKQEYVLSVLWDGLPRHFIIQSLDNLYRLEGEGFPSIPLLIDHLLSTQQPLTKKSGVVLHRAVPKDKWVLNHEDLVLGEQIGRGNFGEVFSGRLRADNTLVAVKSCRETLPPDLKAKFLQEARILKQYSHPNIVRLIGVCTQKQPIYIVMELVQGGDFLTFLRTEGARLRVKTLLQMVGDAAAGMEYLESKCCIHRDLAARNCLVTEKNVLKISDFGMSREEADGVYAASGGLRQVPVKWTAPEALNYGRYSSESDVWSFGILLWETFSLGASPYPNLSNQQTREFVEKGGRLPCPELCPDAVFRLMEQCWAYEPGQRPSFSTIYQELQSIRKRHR

Structure (SMILES) | inhibition [1] [%] | inhibition [2] [%] | inhibition [3] [%] | inhibition [4] [%] | inhibition [5] [%] | inhibition [6] [%] | inhibition [7] [%] | inhibition [8] [%] | inhibition [9] [%] | inhibition [10] [%] | inhibition [11] [%] | inhibition [12] [%]
Cc1n[nH]c2ccc(-c3cncc(OC[C@@H](N)Cc4c[nH]c5ccccc45)c3)cc12 | 40 | 14 | 10 | 11 | -2 | 42 | 45 | 41 | 78 | 12 | -2 | 1
O=C(NCCCNc1nc(Nc2cccc(NC(=O)N3CCCC3)c2)ncc1I)c1cccs1 | 37 | 42 | 1 | 28 | 52 | 69 | 52 | 24 | 2 | 74 | 29 | 12
COc1ccccc1N1CCN(c2ncnc3[nH]nc(Br)c23)CC1 | 16 | 37 | 4 | 4 | 20 | 21 | 9 | 10 | 27 | 11 | 15 | 8
